Measured values published in ChEMBL document CHEMBL2417474, “Synthesis, antiproliferative and anti-inflammatory activities of some novel 6-aryl-2-(p-(methanesulfonyl)phenyl)-4,5-dihydropyridazi-3(2H)-ones” (Eur J Med Chem, 2013).

Legend:
Type in all cases: functional
A549 [1] = assay: Growth inhibition of human A549/ATCC cells after 48 hrs by sulforhodamine B assay; settings: A549, 48 h; for CC50: read-out: LC50 (the source's name)
Outline: (§1)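 NCI 60-cell-line panel grown in RPMI-type medium with 5% fetal calf serum and 2 mM L-glutamine. Cells preincubated 24 h, then exposed continuously for 48 h to compound in DMSO at 10^-4 to 10^-8 M (five 10-fold levels). Growth read by SRB protein stain. GI50 is the concentration giving a 50% reduction in net protein increase relative to control cells.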

DU-145 = assay: Growth inhibition of human DU145 cells assessed as cell growth at 10 uM after 48 hrs by sulforhodamine B assay; settings: DU-145, 48 h, read-out: Activity
RPMI-8226 = assay: Growth inhibition of human RPMI8226 cells after 48 hrs by sulforhodamine B assay; settings: RPMI-8226, 48 h; for CC50: read-out: LC50 (the source's name)
Outline: (§2)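 NCI 60-cell-line panel. Cells were grown in medium with 5% fetal calf serum and 2 mM L-glutamine, then preincubated 24 h in plates. Compounds were added from DMSO at five 10-fold concentrations from 100 to 0.01 µM and left on cells continuously for 48 h. Cell growth was read by sulforhodamine B protein stain. GI50 is the concentration that halves net protein increase relative to control cells.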

M14 = assay: Growth inhibition of human M14 cells assessed as cell growth at 10 uM after 48 hrs by sulforhodamine B assay; settings: M14, 48 h, read-out: Activity
SN12C = assay: Growth inhibition of human SN12C cells after 48 hrs by sulforhodamine B assay
Outline: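 Part of the NCI 60-cell-line panel. Cells were grown in 1640 medium with 5% fetal calf serum and 2 mM L-glutamine, then preincubated 24 h before compound was added. Compounds in DMSO were tested at five concentrations (100, 10, 1, 0.1, 0.01 µM) with 48 h continuous exposure. Read-out was SRB protein staining; GI50 is the concentration halving the net protein increase versus control.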

CCRF-CEM = assay: Growth inhibition of human CCRF-CEM cells assessed as cell growth at 10 uM after 48 hrs by sulforhodamine B assay; settings: read-out: Activity
T47D = assay: Growth inhibition of human T47D cells after 48 hrs by sulforhodamine B assay
Outline: (§3)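 NCI 60-line panel. Cells were grown in medium with 5% fetal calf serum and 2 mM L-glutamine and preincubated 24 h in plates. Compound in DMSO was added at 10^-4 to 10^-8 M (five 10-fold levels), with continuous exposure for 48 h. Growth was read by SRB protein staining. GI50 is the concentration giving 50% reduction in net protein increase versus control cells.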

HCT-15 = assay: Growth inhibition of human HCT15 cells after 48 hrs by sulforhodamine B assay; settings: HCT-15, 48 h; outline: as §1
SW-620 = assay: Growth inhibition of human SW620 cells after 48 hrs by sulforhodamine B assay; settings: SW-620, 48 h; for CC50: read-out: LC50 (the source's name); outline: as §3
TK-10 = assay: Growth inhibition of human TK10 cells after 48 hrs by sulforhodamine B assay; settings: TK-10, 48 h; for CC50: read-out: LC50 (the source's name); outline: as §3
NCI-H23 = assay: Growth inhibition of human NCI-H23 cells after 48 hrs by sulforhodamine B assay; settings: NCI-H23, 48 h; for CC50: read-out: LC50 (the source's name); outline: as §2
NCI-H226 [2] = assay: Growth inhibition of human NCI-H226 cells after 48 hrs by sulforhodamine B assay; settings: NCI-H226, 48 h; for CC50: read-out: LC50 (the source's name); outline: as §2
COLO 205 = assay: Growth inhibition of human COLO205 cells after 48 hrs by sulforhodamine B assay; settings: COLO 205, 48 h; for CC50: read-out: LC50 (the source's name); outline: as §1
NCI-H460 = assay: Growth inhibition of human NCI-H460 cells after 48 hrs by sulforhodamine B assay; settings: NCI-H460, 48 h; for CC50: read-out: LC50 (the source's name); outline: as §2
BT-549 = assay: Growth inhibition of human BT549 cells after 48 hrs by sulforhodamine B assay; settings: BT-549, 48 h; for CC50: read-out: LC50 (the source's name); outline: as §1
SF-539 = assay: Growth inhibition of human SF539 cells assessed as cell growth at 10 uM after 48 hrs by sulforhodamine B assay; settings: SF-539, 48 h, read-out: Activity
OVCAR-5 = assay: Growth inhibition of human OVCAR5 cells after 48 hrs by sulforhodamine B assay; settings: OVCAR-5, 48 h; for CC50: read-out: LC50 (the source's name); outline: as §2
K562 = assay: Growth inhibition of human K562 cells assessed as cell growth at 10 uM after 48 hrs by sulforhodamine B assay; settings: K562, 48 h, read-out: Activity
NCI-H226 [3] = assay: Growth inhibition of human NCI-H226 cells assessed as cell growth at 10 uM after 48 hrs by sulforhodamine B assay; settings: NCI-H226, 48 h, read-out: Activity
HT-29 [4] = assay: Growth inhibition of human HT-29 cells after 48 hrs by sulforhodamine B assay; settings: HT-29, 48 h; outline: as §1
[5] = Growth inhibition of human Hs 578T cells assessed as cell growth at 10 uM after 48 hrs by sulforhodamine B assay; settings: read-out: Activity
HT-29 [6] = assay: Growth inhibition of human HT-29 cells assessed as cell growth at 10 uM after 48 hrs by sulforhodamine B assay; settings: HT-29, 48 h, read-out: Activity
SNB-19 = assay: Growth inhibition of human SNB19 cells assessed as cell growth at 10 uM after 48 hrs by sulforhodamine B assay; settings: SNB-19, 48 h, read-out: Activity
U-251 = assay: Growth inhibition of human U251 cells after 48 hrs by sulforhodamine B assay; settings: U-251, 48 h; for CC50: read-out: LC50 (the source's name); outline: as §3
HOP-62 = assay: Growth inhibition of human HOP62 cells after 48 hrs by sulforhodamine B assay; settings: HOP-62, 48 h; for CC50: read-out: LC50 (the source's name); outline: as §1
SK-OV-3 = assay: Growth inhibition of human SKOV3 cells assessed as cell growth at 10 uM after 48 hrs by sulforhodamine B assay; settings: SK-OV-3, 48 h, read-out: Activity
SK-MEL-2 = assay: Growth inhibition of human SK-MEL-2 cells after 48 hrs by sulforhodamine B assay; settings: SK-MEL-2, 48 h; outline: as §2
A549 [7] = assay: Growth inhibition of human A549/ATCC cells assessed as cell growth at 10 uM after 48 hrs by sulforhodamine B assay; settings: A549, 48 h, read-out: Activity
SK-MEL-5 = assay: Growth inhibition of human SK-MEL-5 cells after 48 hrs by sulforhodamine B assay; settings: SK-MEL-5, 48 h; outline: as §2

Cc1cc(O)ccc1C1=NN(c2ccc(S(C)(=O)=O)cc2)C(=O)CC1
GI50 (A549 [1]): 6.2 µM
TGI (A549 [1]): > 100 µM
CC50 (A549 [1]): > 100 µM
growth at 10 µM (DU-145): 92.2%
GI50 (RPMI-8226): 25.6 µM
TGI (RPMI-8226): > 100 µM
CC50 (RPMI-8226): > 100 µM
growth at 10 µM (M14): 49.2%
GI50 (SN12C): 7.18 µM
LC50 (SN12C): > 100 µM
TGI (SN12C): > 100 µM
growth at 10 µM (CCRF-CEM): 69.7%
GI50 (T47D): 20.2 µM
LC50 (T47D): > 100 µM
TGI (T47D): > 100 µM
GI50 (HCT-15): 7.91 µM
LC50 (HCT-15): > 100 µM
TGI (HCT-15): > 100 µM
GI50 (SW-620): 3.32 µM
TGI (SW-620): > 100 µM
CC50 (SW-620): > 100 µM
GI50 (TK-10): 80.5 µM
TGI (TK-10): > 100 µM
CC50 (TK-10): > 100 µM
GI50 (NCI-H23): 38.5 µM
TGI (NCI-H23): > 100 µM
CC50 (NCI-H23): > 100 µM
GI50 (NCI-H226 [2]): > 100 µM
TGI (NCI-H226 [2]): > 100 µM
CC50 (NCI-H226 [2]): > 100 µM
GI50 (COLO 205): 6.62 µM
TGI (COLO 205): 74.4 µM
CC50 (COLO 205): > 100 µM
GI50 (NCI-H460): 3.87 µM
TGI (NCI-H460): > 100 µM
CC50 (NCI-H460): > 100 µM
GI50 (BT-549): 4.97 µM
TGI (BT-549): > 100 µM
CC50 (BT-549): > 100 µM
growth at 10 µM (SF-539): 73.8%
GI50 (OVCAR-5): 53.8 µM
TGI (OVCAR-5): > 100 µM
CC50 (OVCAR-5): > 100 µM
growth at 10 µM (K562): 20.6%
growth at 10 µM (NCI-H226 [3]): 93.3%
GI50 (HT-29 [4]): 3.7 µM
LC50 (50% lethal concentration) (HT-29 [4]): > 100 µM
TGI (HT-29 [4]): 32.3 µM
growth at 10 µM [5]: 87%
growth at 10 µM (HT-29 [6]): 38.9%
growth at 10 µM (SNB-19): 78.2%
GI50 (U-251): 4.3 µM
TGI (U-251): > 100 µM
CC50 (U-251): > 100 µM
GI50 (HOP-62): 9.07 µM
TGI (HOP-62): > 100 µM
CC50 (HOP-62): > 100 µM
growth at 10 µM (SK-OV-3): 85%
GI50 (SK-MEL-2): 3.48 µM
LC50 (SK-MEL-2): > 100 µM
TGI (SK-MEL-2): 32.8 µM
growth at 10 µM (A549 [7]): 72.2%
GI50 (SK-MEL-5): 5.49 µM
LC50 (SK-MEL-5): > 100 µM
TGI (SK-MEL-5): > 100 µM

Cc1ccc(C2=NN(c3ccc(S(C)(=O)=O)cc3)C(=O)CC2)cc1
GI50 (A549 [1]): 0.52 µM
TGI (A549 [1]): > 100 µM
CC50 (A549 [1]): > 100 µM
growth at 10 µM (DU-145): 6.77%
GI50 (RPMI-8226): 2.78 µM
TGI (RPMI-8226): > 100 µM
CC50 (RPMI-8226): > 100 µM
growth at 10 µM (M14): 10.2%
LC50 (SN12C): > 100 µM
growth at 10 µM (CCRF-CEM): 14.9%
GI50 (T47D): 2.08 µM
LC50 (T47D): > 100 µM
TGI (T47D): > 100 µM
GI50 (HCT-15): 0.61 µM
LC50 (HCT-15): > 100 µM
TGI (HCT-15): > 100 µM
GI50 (SW-620): 0.34 µM
TGI (SW-620): > 100 µM
CC50 (SW-620): > 100 µM
GI50 (TK-10): 7.69 µM
TGI (TK-10): > 100 µM
CC50 (TK-10): > 100 µM
GI50 (NCI-H23): 2.5 µM
TGI (NCI-H23): > 100 µM
CC50 (NCI-H23): > 100 µM
GI50 (NCI-H226 [2]): 0.43 µM
TGI (NCI-H226 [2]): > 100 µM
CC50 (NCI-H226 [2]): > 100 µM
GI50 (COLO 205): 0.52 µM
TGI (COLO 205): 6.07 µM
CC50 (COLO 205): > 100 µM
GI50 (NCI-H460): 0.38 µM
TGI (NCI-H460): > 100 µM
CC50 (NCI-H460): > 100 µM
GI50 (BT-549): 0.6 µM
TGI (BT-549): > 100 µM
CC50 (BT-549): > 100 µM
growth at 10 µM (SF-539): -7.93%
GI50 (OVCAR-5): 3.69 µM
TGI (OVCAR-5): > 100 µM
CC50 (OVCAR-5): > 100 µM
growth at 10 µM (K562): 11.7%
growth at 10 µM (NCI-H226 [3]): 77.6%
GI50 (HT-29 [4]): 0.33 µM
LC50 (50% lethal concentration) (HT-29 [4]): > 100 µM
TGI (HT-29 [4]): 10 µM
growth at 10 µM [5]: -1.17%
growth at 10 µM (HT-29 [6]): 11.1%
growth at 10 µM (SNB-19): 55%
GI50 (U-251): 0.45 µM
TGI (U-251): > 100 µM
CC50 (U-251): > 100 µM
GI50 (HOP-62): 1.3 µM
TGI (HOP-62): > 100 µM
CC50 (HOP-62): > 100 µM
growth at 10 µM (SK-OV-3): 19.9%
GI50 (SK-MEL-2): 0.43 µM
LC50 (SK-MEL-2): > 100 µM
TGI (SK-MEL-2): > 100 µM
growth at 10 µM (A549 [7]): 36.6%
GI50 (SK-MEL-5): 0.41 µM
LC50 (SK-MEL-5): > 100 µM
TGI (SK-MEL-5): > 100 µM
